Measured values: ChEMBL document CHEMBL4004846, “Synthesis and antitrypanosomal activities of novel pyridylchalcones” (Eur J Med Chem, 2017)
Calls of active or inactive are those of the source. No cut-off for these calls is given here.

Columns and labels:
[1] = test system: Trypanosoma brucei rhodesiense; test: Antitrypanosomal activity against Trypanosoma brucei rhodesiense STIB900 after 72 hrs by Alamar blue assay; assay type: functional; settings: STIB900, 72 h
Outline: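 T. b. rhodesiense STIB 900 bloodstream forms (1 x 10³ per well) incubated with 3-fold serial drug dilutions from DMSO stocks (20 mM) diluted in medium, 37°C, 5% CO2, 72 h, in triplicate. Drug-free controls and medium-only blanks were included. Alamar Blue was then added for 2-4 h and fluorescence read at ex 530/em 580 nm. IC50 is the mean of two independent experiments.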

KB = test: Cytotoxicity against human KB cells after 72 hrs by Alamar blue assay; assay type: cell-based
Outline: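 Human nasopharyngeal carcinoma KB cells were grown in RPMI 1640 with 10% heat-inactivated foetal calf serum at 37°C and 5% CO2. Monolayers were exposed to compounds for 72 h. Alamar Blue was then added for 2-4 h and fluorescence read at 530/580 nm. IC50 was derived by sigmoidal regression from the mean of two independent triplicate experiments.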

[2] = Selectivity index, ratio of IC50 for human KB cells to IC50 for Trypanosoma brucei rhodesiense STIB900; assay type: toxicity; settings: read-out: Ratio IC50
Outline: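 SI is calculated as the KB-cell IC50 divided by the T. b. rhodesiense STIB900 IC50.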

Leishmania donovani [3] = test: Antileishmanial activity against Leishmania donovani HU3 amastigote forms infected in CD-1 mouse macrophages at 10 uM after 2 to 3 days by Giemsa staining based microscopic method relative to control; assay type: functional
Leishmania donovani [4] = test: Antileishmanial activity against Leishmania donovani HU3 amastigote forms infected in CD-1 mouse macrophages at 30 uM after 2 to 3 days by Giemsa staining based microscopic method relative to control; assay type: functional

SMILES | IC50 [1] [µM] | IC50 (KB) [µM] | selectivity ratio [2] | Activity (Leishmania donovani [3]) | inhibition at 30 µM (Leishmania donovani [4]) [%]
O=C(/C=C/c1ccncc1)c1cccc(Br)c1 | 0.65 | 23.7 | 36 | inactive | 
O=C(/C=C/c1cccc(Br)c1)c1cccnc1 | 0.69 | 43.7 | 63 | inactive | 
COc1cccc(C(=O)/C=C/c2cccnc2)c1 | 0.41 | 2.3 | 6 | inactive | 
COc1cc([C@@H]2c3cc4c(cc3[C@H](O)[C@H]3COC(=O)[C@H]23)OCO4)cc(OC)c1OC [PODOFILOX] |  | 0.058 |  |  | 
O=C(/C=C/c1cccnc1)c1cccc(Br)c1 | 0.29 | 13.5 | 47 | inactive | 39.7
O=C(CC(CC(=O)c1cccc(Br)c1)c1cccnc1)c1cccc(Br)c1 | 12.2 | 181 | 15 | inactive | 
COc1ccccc1C(=O)/C=C/c1cccnc1 | 1.14 | 22.7 | 20 | inactive | 
O=C(/C=C/c1cccnc1)c1ccc(Br)cc1 | 0.34 | 7.9 | 23 | inactive | 11.6
O=C(/C=C/c1cccnc1)c1cccnc1 | 1.02 | 17 | 17 | inactive | 
O=C(/C=C/c1cccnc1)c1ccccc1Br | 37.8 | > 300 | > 8 | inactive | 
O=C(/C=C/c1cccnc1)c1ccc2c(c1)OCO2 | 4.83 | 59.4 | 12 | inactive | 
O=C(/C=C/c1cccnc1)c1ccccc1 | 0.72 | 7.7 | 11 | inactive | 
O=C(/C=C/c1cccnc1)c1cccc(Cl)c1 | 0.62 | 12.7 | 21 | inactive | 2.7
COc1ccc(C(=O)/C=C/c2cccnc2)cc1 | 0.94 | 21.7 | 23 | inactive | 
COc1ccc(C(=O)/C=C/c2cccnc2)cc1OC | 0.98 | 22.8 | 24 | inactive | 
O=C(/C=C/c1ccccn1)c1cccc(Br)c1 | 0.4 | 14.7 | 37 | inactive | 
O=C(/C=C/c1cccnc1)c1cccc(O)c1 | 1.15 | 21.7 | 19 | inactive | 
O=C(/C=C/c1cccnc1)c1ccc(F)c(F)c1 | 0.72 | 20.7 | 29 | inactive | 
O=C(/C=C/c1ccccc1)c1cccc(Br)c1 | 0.96 | 18.4 | 19 | inactive | 13.8
